In the RNAGym collection of RNA variant scans (doi:10.1126/science.aae0568):
Fewer inactive variants are shown than the library holds.

B1: tRNA (parent)
chain: GUUCCGUUGGCGUAAUGGUAACGCGUCUCCCUCCUAAGGAGAAGACUGCGGGUUCGAGUCCCGUACGGAACG

Variants of: B1
Experiment: yeast fitness relative to wild type (ratio to wild type); higher = fitter; tRNA-Arg(CCU), competitive growth, 37 C, YPD
Summary of the method: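 A pool of Saccharomyces cerevisiae strains, each with a tRNA-Arg(CCU) gene variant at the native genomic locus, was competed in YPD at 37°C for 24 hours across six parallel replicates. The variants had been chemically synthesised at a 3% per-site mutation rate over 69 sites, and gene amplicons before and after competition were read by 100-nucleotide paired-end sequencing. Darwinian fitness relative to wild type rested on changes in genotype frequencies. Genotypes required ≥ 100 starting reads, and estimates < 0.5 were set to 0.5.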

Point of comparison: GUUCCGUUGGCGUAAUGGUAUCGCGUCUCCCUCCUAAGGAGAAGACUGCGGGUUUAAGUCCCGUACGGAACG, yeast fitness 0.567. Against it:
- GUUCUGUUGGCGUAAUGGUAACGCGUCUCCCUCCUAAGGAGAAGACUGCAGGUUCGAGUCCCGUACGGAACG — higher, 0.888
- GUUCCGUUGGCGUAAUGGUAACGCCUCUCCCCCCUAAGGAAAAGACUGCGGGUUCGAGUCCCGUACGGAACG — lower, ≤ 0.5
- GUUCCGUUGGCGUAAUGGUAACGCGUCUCCCUCCUAAGGAGAUGACUGCGGGUUCGAGUCCCGGACGGAACG — higher, 0.7
- GUUCGGUUGGCGUAAUGGUAACGCGUCUCCCUCCUAAGGAGAAGACUGCGGGUUCAACUCCCGUACGGAACG — higher, 0.756
- GUCCCGUUGGCGUAAUGGUAACGCGUCUCCCUCAUAAGGAGAAGACUGCGGGUUCGAGUCCCGUACGGAACG — higher, 0.665
- GUUCCGUUGGCGUAAUGGUAACGCGUCUCCCUCCUAAGGAGAAGACUGCGGCUUCGAGUCCGGUACGGAACG — higher, 0.646
- GUUCCGUUGGCGUAAUGGUAACGCGUCUCCCUCUUAAGGAGAACACUGCGGGUUCAAGUCCCGUACGGAACG — lower, ≤ 0.5
- GUUCAGUUGGCGUAAUGGUAAGGCGUCUCCCUCCUACGGCGAAGACUGCGGGUUCGAGUCCCGUACGGAACG — higher, 0.736
- GUUCAGUUGGCGUAAUGGUAACGCGUCUCCCUCCUAAGGAGAAGACUGCGGAUUCGAGUCCCAUACGGAACG — lower, ≤ 0.5
- GUUCCGCUGGCGUAAUGGUAACGCGUCUCCCUCCUAAGGAACAGACUGCCGGUUAGAGUCCCGUACGGAACG — lower, ≤ 0.5
- GUUCCGUUGGCGUAAUGGUAACGCGUCUCGCUCCUAAGGAGAAGAGUGCGGGUUCGAGUCUCGUACGGAACG — lower, ≤ 0.5
- GUUCCGUUGGCGUAAUGGUAACGCGUCUCCCUCCUAAGGAGAAGACUGCGGGUUGGAGUCGCGUACGGAACG — lower, ≤ 0.5
- GUUCCGUUGGCGUAAUGGUGACGCGUCUCCGUCCUAAGGAGAAGACUGCGGGUUGGAGUCCCGUACGGAGCG — lower, ≤ 0.5
- GUUCCGUUGGGGUAGUGGUAACGCGUCUCCCUGCUAGGGAGAAGACUGCGGGUUCGAGUACCGUACGGAACG — higher, 0.582
- GUUCCGUUGGCGUUAUGGUAAAGCGUCUCCCUCCUAAGGAGAGGACUGCGGGUUCGAGUCCCGUACGCAACG — lower, ≤ 0.5
- GUUCCGUUGGCGUUAUGGUAACGCGUCUCUCUCCUAGGGAGAAGACUGCGGGUUCGAGUCCCGUACGGAGCG — lower, ≤ 0.5
- GUUCCGUUGGCGUAAUGGUAACGCGCCUCCCUCCUAAGGAGAAGACUGCGGGUUCGAGUCACGUAUGGAACG — lower, 0.525
- GUUCCGUUGGCGCAAUGGUAACGCGUCUCCCUCCUAAGGAGAAGACCGCGGGUUCGAGUCCCGUGCGGAACG — higher, 0.766
- GUUCCGUUGGCGUAAUGGUAACGUGUCUCCCUGUUAAGGAGAAGACUGCGGGUUCGAGUCCCGUACGGAACG — higher, 0.672
- GUUCCGUUGGCGUAAUGGUAAUGCGUCUCCCUCCUAAGGAGAAGACUGCGGGUUCGUGUCCCGUAUGGAACG — lower, 0.553
- GUUGCGAUGGCGUAAUGGUAACGCGUCUCCGUCCUAAGGAGAAGACUGCGGGUUCGAGACCCGUACGGAACG — lower, ≤ 0.5
- GUUCCGUUGGCGUAAUGGUAACCCGUCUGCCUUCUAAGGAGAAGAUUGCGGGUUUGAGUCCCGUACGGAACG — lower, ≤ 0.5
- GUUCCGUUGGUGUAAUGGUAACGCGUCUCCCUCCCAAGGAGAAGAGUGCGGCUUCGAGUCCCGUACGCAACG — lower, ≤ 0.5
- GUUCGGUUGGCGUAAUGGUAACGCGUCUCACUCCUGAGGAGAAGACUGCGGGUUCGAGUCCCGCACGGAACG — lower, ≤ 0.5
- GUUCCGUUGGCGUAAUGGUAUCGCGUCUCCCUCCUAAGGAACAGACUGCGGGUUCGAGCCCCGUACGGUACG — lower, ≤ 0.5
- GUUCCGUUGGCGUAAUGGUAACGCGUCUCCCUCCUAAGGAGAAGACAGCCGGUUCGAGUCCCGUACGGAACG — higher, 0.69
- GUUCCGUUGGCGAAAUGGUAACGCAUCUCCCUCCUAAGGAGAAGACUGCGGGUUCGAGUCCCGUACGGAACG — higher, 1.01
- GUUCCGUUGCCGUAAUGGUAACGAGUCUCCCUCCUAAGGAGAAGAUUGCGGGUUCGAGUCCCGUACGGAACG — lower, ≤ 0.5
- GUUCCAUUGGCGUAAUGCUAACGCGUCUCCCUCCUACGGAGAAGACUGCGGGUUCGAGUCCAGUACGGAACG — higher, 0.604
- GUUCCGUUGGCGUAAUGGUUACGCGUCUCCCUCCUAAGGAGAAGACUGCGGGUUCGAAUCCCGUACGGAACG — higher, 0.907
- GUUCCGUUGGGGUAAUGGUAACGCGUCUCCCUCUUAAGGAGAACACUGCCGGUUCGAGUCCCGUAUGGAACG — lower, ≤ 0.5
- GUUCCGUUGGCGUAAUAGUAACGCGUCUCCCUCAUAAGGAGAAGACUGCGGGUUCGAGUCCCGUACGGAACG — higher, 0.595
- GUUCCGUCGGCGUAAUGGUAACACGUCUCCCUCAUAAGGAGUAGAAUGCGGGUUCGCGUCCCGUACCGAACG — lower, ≤ 0.5
- GUUUCGUUAGUGUAAUGGUAACGCGUCUCCCUCAUAAGGAGAAGACUGCGGGUUCGAGUCCCGUACGGAACG — lower, ≤ 0.5
- GUUCCGUUGGCGUAAUGGUAACGCGUCUCCCUCCUAAGGAGAAGACUGCGGGUUCGAGUCGCGUACCAAACG — higher, 0.611
- GUUCCGUUGGCGUAAUGGUAACGCGUCUCCCUCCUAAGGAGAUGAAUCCGGGUUCGAGUCCCGUACGGAACG — higher, 0.631
- GUUCCGUUGGCGGAAUGGUAACCCGUCUCCCUCCUAAGGAGACGACUGCGGGUUCGAGUCCCGUACGGAACG — higher, 0.584
- GUUCCGUUGGCGUAAUGGUAACGCGUAUCCCUCCUGAGGAGAAGACUGCGGGUUCGAGUCCCGUACGGAUCG — lower, 0.561
- GGUCCGUUGGCGUAAUGGUAACGCGUCUCCGUGCUAAGGUGAAGACUGCGGAUUCGAGUGCUGUACGGAACG — lower, 0.515
- GUUCCGUUGGCGUAAUGGUAACGCGUCUCCCACCAAAGGAGAAGACUGCGGGUUCGAGUCCCGUACGGAACG — higher, 0.619
- GUUCCGUUGGCGUAAUGGUAACGCGUCUGCCUCCUAAGGAGAAGACUACGGGUUCGAGUCCCGUACGGUACG — lower, 0.542
- GUUCCGUUGGCGUAGUGGUAACGCGUUUUCCUCCUACGGAGAAGACUGCGGGUUCGAGUUCCGUACGGCACG — lower, ≤ 0.5
- GUUCCGUUGGCGUAAUGGAAACGCGUCUCCCUCCUAAGGAGAAGAUUGCGGGUUCGAGUCCCGUACGGAACG — higher, 0.958
- GUUCCGUUGGCGUAAUGGUAACGCGUCUCCCUCCUAAGGACAGGACUGCGGGUACGAGUCCCGUACGGAACG — lower, 0.564
- GUUCCGUUGGCGUAAUGGUCACGCGUCUCCCUCGUAAGGAGACGACUGCGGGUUCGAGUCCUGUACGCAACG — lower, ≤ 0.5
- GUUCCGUUGGCGUAUUGGUAACGCGUCUCCCUCCUAAGGAGAAGACUGCGGGUUCCAGUCCCGUACGGAACG — lower, 0.549
- GUUCCGUUGGCGUAAUGGUGACGCGACUCCCUCCUAAGGAGAAGCCUGCGGGUUCGAGUCCCGUACGGAACG — lower, 0.519
- GUUCCGUUGGCGUAAUGGUAACGCGUCUCCCUCCUAAGGAGAAGACUGCGGGUUCGAGUCCCGGACGGCACG — higher, 0.616
- GUUCCGUUGGCGUAAUGGUAACGCGUCUCUCUCCUAAGGGGAAGACUGCGGGUUUGAGUCCCGCACGGAACG — higher, 0.646
- GUACCGUUGGCGUGUUGGUAACGCGUCUCCCUCCUUAGCUGAAGACUGUGGGUUAGAGUCCCGUACGGAACG — higher, 0.612
- GUUCCGUUCGCGUAAUGCUAACGCGUCUCCCUCCUAAGGAGAAGACUGCGGGUUCGAGUCCCGUACGGAACG — lower, 0.525
- GUUCCGUUGGCGUAAUGGUAACGCGUCUCCCUGCUAAGGAGAAGACUGCGGGUUCGAGUCCCGUACGGCACG — higher, 0.742
- GAUCCGUUGGCAUAAUGGUGACGCGCCUCCGUUCUAAGGAGUAGACUGCGGGUUCGAGUCCCGUACGGAACG — lower, ≤ 0.5
- GUUCCGUUGGCGUAAUGGUAACGCGUCUCCUUCCUAAGGAGAUGACUACGGGAUCGAGUCCUGUACGGAACG — lower, ≤ 0.5
- GUCCCGUUGGCGCAAUGGUAACGUGUCUCCCUCCUAAGGAGAAGACUGCGGAUUCGAGUCCCGUACGAAACG — lower, ≤ 0.5
- GUUCCGUUGGCGUAAUAGUAACCCGUCUCCCUCCUAAGGAGAAGACUGCGGGUACGAGUCGCGUACGGAACG — lower, ≤ 0.5
- GUUUCGUUGGCGUAAUCGUAACGCGUCUCCCUCCUAAGGAGAAAACUGCGGGUUCGAGUCUCGUACGGAACG — lower, 0.556
- GUUCCGAUGGCGUAAUGGUAAAGCGUCUCUCUCCUAAGGAGAAGACUGCGGGUUCGAGUCUCGUACAUAACG — lower, ≤ 0.5
- GUUCCGUUGGCGUAAUGGUGACGCGUCUCCCUCCUAAGGAGCAGACUGCGGGUUCGAGUCCCGGACGGAACG — lower, ≤ 0.5
- GUUCCAUUGGCGUAAUGGUAACGCGUCUCCCUCCUAAGGAGAAGACUGCGGGUUCGAGUCCCGUACGCAACG — higher, 0.754
- GUUCCGUUGGCGUAAUGGUAACGCGUCUCCCUCCUAAGGAGAAGACUGCGGGUACGAGUCCCGUCCGGAACG — higher, 0.724
- GUUCCGUUGGCGUAAAGGUAACGCGUCUCCCUCCUAAGGAGAAGACUGCGGGUUCGAGUCCCCUACGGAACG — higher, 0.676
- GUUCCGUUGGCGUAAUGGUAAUGCGUCUCCCUCCUAAGGAGAAGACUACGGGUCCGAGUCCCGUACGGAACG — higher, 0.601
- GUUCCGUUGGCGUAAAGGUAACGCGUCUCCCUCCUAAGGAGAAGACUGCGGAUUCGAGUCCCGUACGGAACG — higher, 0.827
- GUUCCGUUGGCGUAGUGGAAACGCGUCACCCUCCUAAGGAGAAGACUGCGGGUUCGAGUCCCAUACGGAACG — lower, ≤ 0.5
- GUUGCGCUGGUGUAAUGGUAAUGCGUCUCCCUCCGAAGGAGAAGACUGCGGGUUCGAGUCACGUACGGAACG — lower, ≤ 0.5
- GUCCCGUUGGCGUAAUGGUAACGCGUCUCCCUCCUAAGGAGAUGACUGCGGGUUCGAGUCCCGUACGGAACG — higher, 0.987
- GUUUCGUUGGCGUAAUGGUAACGCGUCUCCGUCGUAAGGAGAUGACUGCGGGUUCGAGUCCCGUACGCGACG — lower, ≤ 0.5
- GUUCCGUUGGCGUAAUGGUAACGGGUCUCCCUCUAAAGGAGCAGACUGCGGGUUCGAGUCCCGUAAGGAACG — lower, ≤ 0.5
- GUUCUGUUGGCGUAAUGGUAACGCGUCUCCCUCCUAAGGAGAAGACUGCCCGUUCCAGUCCCGUACGGUACG — lower, ≤ 0.5
- GCUCCGUUGGCGUAAUGGUAACGCGUCUCCCUCCUCAGAAGAAGACUGCGGGUUCGUGUCCCGUACGGAACG — lower, 0.539
- GUUCCGUUGGCGUAAUGAUAACGCGUCUCCCUCCUACGGAGCAGACUGCGGGUUUGAGUCCCGUACGGAACG — lower, ≤ 0.5
- GUUCCGUCGGCGUAAUGGUAACGCGUCUCCCUCCUAAGGAGAAGCCUGCGGGUUCGAGUCCCGUACGGUACG — higher, 0.765
- GUUCCGUUGGGGUAAUGGUAACGCGUGUGCCUCUUAAGGAGAAGACUGCGGGUUCGAGUCCCGUACGGAACG — higher, 0.599
